Measurements: ChEMBL document CHEMBL1649336, “Isolation and characterization of minor analogues of silvestrol and other constituents from a large-scale re-collection of Aglaia foveolata” (J Nat Prod, 2010)

What was measured:
HT-29 = test: Cytotoxicity against human HT-29 cells after 3 days by sulforhodamine B assay; type: functional; conditions: HT-29, 72 h, read-out: ED50 (the source's name)
Method in brief: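 HT-29 (ATCC) cells grown in MEME with 10% FBS and antibiotics at 37 °C, 5% CO2, used one day after a medium change at 60–70% confluence. 9500 cells/well exposed in triplicate to serial dilutions (10% DMSO vehicle, also the control) for 3 days. Cells fixed with cold TCA, stained with 0.4% SRB, dye solubilized in 10 mM Tris (pH 10), A515 read. ED50 by nonlinear regression.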

Transcription factor p65 = Transcription factor p65 (Homo sapiens, UniProt Q04206); test: Inhibition of NF-kappaB p65 isolated from nuclear extract of human HeLa cells assessed as blockade of binding to biotinylated consesus sequence by chemiluminescence assay; type: cell-free
Transcription factor p65, sequence (Q04206 whole entry): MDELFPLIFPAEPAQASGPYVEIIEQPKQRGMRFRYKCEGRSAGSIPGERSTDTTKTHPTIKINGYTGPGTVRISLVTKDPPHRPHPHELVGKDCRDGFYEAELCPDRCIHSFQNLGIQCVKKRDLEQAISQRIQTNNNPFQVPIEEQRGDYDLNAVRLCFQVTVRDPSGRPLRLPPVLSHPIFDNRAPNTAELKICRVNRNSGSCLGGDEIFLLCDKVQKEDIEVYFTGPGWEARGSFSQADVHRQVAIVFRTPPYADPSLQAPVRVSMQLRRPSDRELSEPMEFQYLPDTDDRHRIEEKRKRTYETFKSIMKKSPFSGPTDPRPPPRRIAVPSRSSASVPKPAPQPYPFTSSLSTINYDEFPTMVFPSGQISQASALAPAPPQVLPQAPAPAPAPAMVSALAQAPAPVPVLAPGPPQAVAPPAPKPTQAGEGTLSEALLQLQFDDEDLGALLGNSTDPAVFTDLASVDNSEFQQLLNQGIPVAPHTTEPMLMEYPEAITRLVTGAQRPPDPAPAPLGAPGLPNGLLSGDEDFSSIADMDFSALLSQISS

Row | IC50 (Transcription factor p65) | Compound | EC50 (HT-29)
1 |  | COC(=O)[C@H]1[C@@H](O)[C@@]2(O)c3c(OC)cc(O[C@@H]4O[C@@H]([C@@H](O)CO)CO[C@H]4OC)cc3O[C@@]2(c2ccc(OC)cc2)[C@@H]1c1ccccc1 [2'-EPISILVESTROL] | 1 nM
2 |  | CC(=O)O[C@H]1C(=O)[C@@]2(C)[C@H]([C@H](OC(=O)c3ccccc3)[C@]3(O)C[C@H](OC(=O)[C@H](O)[C@@H](NC(=O)c4ccccc4)c4ccccc4)C(C)=C1C3(C)C)[C@]1(OC(C)=O)CO[C@@H]1C[C@@H]2O [PACLITAXEL] | 0.6 nM
3 |  | COC(=O)[C@H]1[C@@H](O)[C@@]2(O)c3c(OC)cc(O[C@@H]4O[C@@H]([C@H](O)CO)CO[C@@H]4OC)cc3O[C@@]2(c2ccc(OC)cc2)[C@@H]1c1ccccc1 | 2290 nM
4 |  | CC[C@@]1(O)C(=O)OCc2c1cc1n(c2=O)Cc2cc3ccccc3nc2-1 [CAMPTOTHECIN] | 60 nM
5 | > 20000 nM | CC(C)C1=CC2=C(CO)C(=O)C[C@@H](O)[C@]2(C)CC1 | > 10000 nM
6 | > 20000 nM | CC(C)(O)[C@@H]1CC[C@@]2(O)CC[C@]3(C)[C@H](CC[C@@H]4[C@@]5(C)CCC(=O)C(C)(C)[C@H]5CC[C@]43C)[C@H]2O1 | > 10000 nM
7 | > 20000 nM | CC(C)(O)[C@@H]1CC[C@](C)([C@H]2CC[C@]3(C)[C@@H]2CC[C@@H]2[C@@]4(C)CCC(=O)OC(C)(C)[C@@H]4CC[C@]23C)O1 | > 10000 nM
8 |  | COC(=O)[C@H]1[C@@H](O)[C@@]2(O)c3c(OC)cc(O[C@@H]4O[C@@H]([C@@H](O)CO)CO[C@@H]4OC)cc3O[C@@]2(c2ccc(OC)cc2)[C@@H]1c1ccccc1 | 1070 nM
9 | > 20000 nM | CC(C)(O)[C@@H]1CC[C@@](C)([C@H]2CC[C@]3(C)[C@@H]2CC[C@@H]2[C@@]4(C)CCC(=O)OC(C)(C)[C@@H]4CC[C@]23C)O1 | > 10000 nM

Row | Compound | IC50 (Transcription factor p65) | EC50 (HT-29)
10 | COC(=O)[C@H]1[C@@H](O)[C@@]2(O)c3c(OC)cc(O[C@@H]4O[C@@H]([C@H](O)CO)CO[C@H]4OC)cc3O[C@@]2(c2ccc(OC)cc2)[C@@H]1c1ccccc1 [SILVESTROL] | > 20000 nM | 0.7 nM
